Target: Cytochrome P450 2C9 (Homo sapiens, UniProt P11712)
Test: Inhibition of CYP2C9 in human liver microsomes using dichlofenac as substrate preincubated for 10 mins followed by NADPH addition measured after 6 mins
Assay type: ADME
Procedure, shortened: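 Human liver microsomes (0.05 mg/mL protein) with cocktail substrates: 4 µM diclofenac (2C9), 3 µM dextromethorphan (2D6), 2.5 µM midazolam (3A4). Compound in 0.1 M potassium phosphate pH 7.4 preincubated 10 min at 37 °C; NADPH added, reaction 6 min at 37 °C.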

Cytochrome P450 2C9, sequence (P11712 whole entry): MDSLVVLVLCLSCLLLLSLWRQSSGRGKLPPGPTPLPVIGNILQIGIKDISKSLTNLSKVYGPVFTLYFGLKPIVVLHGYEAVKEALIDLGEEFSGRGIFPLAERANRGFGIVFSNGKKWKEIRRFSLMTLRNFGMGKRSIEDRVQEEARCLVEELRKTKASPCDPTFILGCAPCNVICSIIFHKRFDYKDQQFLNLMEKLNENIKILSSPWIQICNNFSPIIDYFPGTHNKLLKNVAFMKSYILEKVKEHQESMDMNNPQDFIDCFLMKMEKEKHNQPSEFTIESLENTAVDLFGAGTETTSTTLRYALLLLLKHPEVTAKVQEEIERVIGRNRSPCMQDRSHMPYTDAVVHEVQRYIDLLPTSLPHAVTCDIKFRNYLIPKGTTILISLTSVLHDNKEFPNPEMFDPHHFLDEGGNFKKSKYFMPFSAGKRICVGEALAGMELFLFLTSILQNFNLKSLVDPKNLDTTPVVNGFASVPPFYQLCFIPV

IC50: > 30 µM
SMILES: CN(C)C(=O)Cn1cc(-c2nc([C@@](C)(c3ccc(-c4cnc(N)nc4)cc3)C3CC3)no2)cn1 [BI 665915]

From ChEMBL document CHEMBL3414472, “Synthesis, SAR, and series evolution of novel oxadiazole-containing 5-lipoxygenase activating protein inhibitors: discovery of 2-[4-(3-{(r)-1-[4-(2-amino-pyrimidin-5-yl)-phenyl]-1-cyclopropyl-ethyl}-[1,2,4]oxadiazol-5-yl)-pyrazol-1-yl]-N,N-dimethyl-acetamide (BI 665915)” (J Med Chem, 2015)
